In ChEMBL document CHEMBL1158567, “Azetidinone-isothiazolidinones: stereoselective synthesis and antibacterial evaluation of new monocyclic beta-lactams” (2010) one finds MIC data, which are given here for 14 compounds.

Common to all, as to type: functional
One assay deals with Enterococcus faecalis. Nature of the assay: Antibacterial activity against Enterococcus faecalis ATCC 29212 after overnight incubation by broth microdilution method. In short, it runs like this:
(§1)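 MIC from a broth microdilution screen against ATCC reference strains, run in cation-adjusted Mueller–Hinton broth. Inocula were made from overnight agar cultures: colonies were suspended in sterile saline to a turbidity equal to a 0.5 McFarland standard. The screen's upper cut-off was […]. Testing conditions were pH 7.4.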
For orientation: Dilution methods test growth across graded concentrations, often in twofold steps.

In the next assay the test system is Moraxella catarrhalis. Nature of the assay: Antibacterial activity against Moraxella catarrhalis ATCC 23246 after overnight incubation by broth microdilution method. The method, boiled down:
as §1

The test system of a further assay is Staphylococcus aureus. Nature of the assay: Antibacterial activity against Staphylococcus aureus ATCC 29213 after overnight incubation by broth microdilution method. The method, boiled down:
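MIC from a broth microdilution screen in cation-adjusted Mueller–Hinton broth against the ATCC reference strain. The inoculum was colonies from overnight agar culture suspended in sterile saline to a 0.5 McFarland turbidity. The top concentration tested was […]. Testing conditions were pH 7.4.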

In a further assay the test system is Escherichia coli. The experiment in a line: Antibacterial activity against Escherichia coli ATCC 25922 after overnight incubation by broth microdilution method. The method, boiled down:
as §1

For a further assay, the system named is Streptococcus pneumoniae. Nature of the assay: Antibacterial activity against Streptococcus pneumoniae ATCC 6305 after overnight incubation by broth microdilution method. In short, it runs like this: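 Broth microdilution MIC in cation-adjusted Mueller–Hinton broth supplemented with 5% horse serum. The inoculum was overnight agar colonies suspended in sterile saline to 0.5 McFarland turbidity. The screen cut-off was […]. Testing conditions were pH 7.4.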

A further assay has as its system Haemophilus influenzae. Nature of the assay: Antibacterial activity against Haemophilus influenzae ATCC 49247 after overnight incubation by broth microdilution method. The method, boiled down: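 Broth microdilution MIC run in Haemophilus Test Medium (HTM). The inoculum was overnight agar colonies suspended in sterile saline to 0.5 McFarland turbidity. The upper cut-off was […]. Testing conditions were pH 7.4.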

SMILES strings stand for the structures. Converted amounts (≈) assume the structure as drawn.

On to `C[C@@H](C(=O)O)N1SC(C)(C)[C@@H](N2C(=O)[C@@H](N3C(=O)c4ccccc4C3=O)[C@@H]2Cl)C1=O`, for which, in the assay on Enterococcus faecalis, the MIC is > 128 µg/mL.
For the compound `CC1(C)S[C@@H]2[C@H](N3C(=O)c4ccccc4C3=O)C(=O)N2[C@H]1C(=O)NCC(=O)OCc1ccccc1`, the MIC with Moraxella catarrhalis turned out to be 64 µg/mL (≈ 130 µM).
In the case of `CC1(C)SN(CC(=O)OCc2ccccc2)C(=O)[C@@H]1N1C(=O)[C@@H](N2C(=O)c3ccccc3C2=O)[C@@H]1Cl`, the MIC was 64 µg/mL (≈ 121 µM) with Staphylococcus aureus; 32 µg/mL (≈ 60.6 µM) in the assay on Moraxella catarrhalis; > 128 µg/mL against Escherichia coli; 32 µg/mL (≈ 60.6 µM) against Enterococcus faecalis; 64 µg/mL (≈ 121 µM) against Streptococcus pneumoniae; > 128 µg/mL in the assay with Haemophilus influenzae.
The compound `CC(C)N1SC(C)(C)[C@@H](N2C(=O)[C@@H](N3C(=O)c4ccccc4C3=O)[C@@H]2Cl)C1=O` showed an MIC against Moraxella catarrhalis of 64 µg/mL (≈ 152 µM).
Turning to `CC1(C)SN([C@H](C(=O)OCc2ccccc2)c2ccccc2)C(=O)[C@@H]1N1C(=O)[C@@H](N2C(=O)c3ccccc3C2=O)[C@@H]1Cl`, the MIC against Staphylococcus aureus was 32 µg/mL (≈ 53 µM); against Moraxella catarrhalis, 64 µg/mL (≈ 106 µM); against Escherichia coli, > 128 µg/mL; against Enterococcus faecalis it was 16 µg/mL (≈ 26.5 µM); with Streptococcus pneumoniae it was 8 µg/mL (≈ 13.2 µM); against Haemophilus influenzae, > 128 µg/mL.
Consider `CC(C)NC(=O)[C@@H]1N2C(=O)[C@@H](N3C(=O)c4ccccc4C3=O)[C@H]2SC1(C)C`, for which the MIC against Moraxella catarrhalis is > 128 µg/mL.
With `CC1(C)S[C@@H]2[C@H](N3C(=O)c4ccccc4C3=O)C(=O)N2[C@H]1C(=O)NCc1ccccc1`, the MIC in the assay with Moraxella catarrhalis amounted to 64 µg/mL (≈ 147 µM).
Still for that read-out and setting: to `CC1(C)SN([C@H](C(=O)O)c2ccccc2)C(=O)[C@@H]1N1C(=O)[C@@H](N2C(=O)c3ccccc3C2=O)[C@@H]1Cl` belongs > 128 µg/mL.
Turning to `CC1(C)SN(Cc2ccccc2)C(=O)[C@@H]1N1C(=O)[C@@H](N2C(=O)c3ccccc3C2=O)[C@@H]1Cl`, the MIC in the assay on Staphylococcus aureus is 128 µg/mL (≈ 272 µM); with Moraxella catarrhalis, 16 µg/mL (≈ 34 µM); against Escherichia coli, > 128 µg/mL; in the assay with Enterococcus faecalis it was 64 µg/mL (≈ 136 µM); against Streptococcus pneumoniae, 64 µg/mL (≈ 136 µM); against Haemophilus influenzae, > 128 µg/mL.
For the compound `CC1(C)S[C@@H]2[C@H](N3C(=O)c4ccccc4C3=O)C(=O)N2[C@H]1C(=O)N[C@H](C(=O)OCc1ccccc1)c1ccccc1`, the MIC against Moraxella catarrhalis was > 128 µg/mL.
Consider `C[C@@H](C(=O)OCc1ccccc1)N1SC(C)(C)[C@@H](N2C(=O)[C@@H](N3C(=O)c4ccccc4C3=O)[C@@H]2Cl)C1=O`, for which the MIC is 64 µg/mL (≈ 118 µM) with Staphylococcus aureus; 32 µg/mL (≈ 59 µM) in the assay on Moraxella catarrhalis; > 128 µg/mL in the assay on Escherichia coli; 64 µg/mL (≈ 118 µM) in the assay with Enterococcus faecalis; 64 µg/mL (≈ 118 µM) in the assay with Streptococcus pneumoniae; > 128 µg/mL in the assay with Haemophilus influenzae.
For the compound `CC1(C)SN(CC(=O)O)C(=O)[C@@H]1N1C(=O)[C@@H](N2C(=O)c3ccccc3C2=O)[C@@H]1Cl`, the MIC against Enterococcus faecalis was > 128 µg/mL.
With `CC1(C)S[C@@H]2[C@H](NC(=O)[C@H](N)c3ccc(O)cc3)C(=O)N2[C@H]1C(=O)O` [AMOXICILLIN], the MIC in the assay with Staphylococcus aureus is 1 µg/mL (≈ 2.74 µM); against Moraxella catarrhalis, 0.5 µg/mL (≈ 1.37 µM); against Escherichia coli it was 0.5 µg/mL (≈ 1.37 µM); in the assay on Enterococcus faecalis, 4 µg/mL (≈ 10.9 µM); in the assay with Streptococcus pneumoniae it was 4 µg/mL (≈ 10.9 µM); in the assay on Haemophilus influenzae, 0.015 µg/mL (≈ 0.041 µM).
`C[C@H](NC(=O)[C@@H]1N2C(=O)[C@@H](N3C(=O)c4ccccc4C3=O)[C@H]2SC1(C)C)C(=O)OCc1ccccc1`: in the assay on Moraxella catarrhalis, the MIC is > 128 µg/mL.
